# Measured values reported in ChEMBL document CHEMBL4428057, “Discovery, Synthesis, and Evaluation of 2,4-Diaminoquinazolines as a Novel Class of Pancreatic β-Cell-Protective Agents against Endoplasmic Reticulum (ER) Stress” (J Med Chem, 2016).
# The source made the active and inactive calls. The calls are words filed in the database; no cut-off is given here.
# What was measured:
# INS1 [1] = experiment: Protection against tunicamycin induced endoplasmic reticulum stress in rat INS-1 cells assessed as increase in cell viability after 3 days by CellTiter-Glo assay relative to control; format: functional
# How it was run: (§1)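 INS-1 cells at 3×10^3/well (384-well) co-treated with Tm 0.1 µg/mL and compound for 72 h; CellTiter-Glo ATP luminescence. Activity is % rescue, with Tm alone = 0% and DMSO without Tm = 100%. EC50 from ten 2-fold serial dilutions by curve fit; triplicate.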
# INS1 [2] = experiment: Protection against tunicamycin induced endoplasmic reticulum stress in rat INS-1 cells assessed as increase in cell viability after 3 days by CellTiter-Glo assay; format: functional, cell-based; conditions: INS1, 72 h; how it was run: as §1
# INS1 [3] = experiment: Protection against tunicamycin induced endoplasmic reticulum stress in rat INS-1 cells assessed as increase in cell viability at 5 uM after 72 hrs by CellTiter-Glo assay; format: functional, cell-based
# INS1 [4] = experiment: Protection against tunicamycin induced endoplasmic reticulum stress in rat INS-1 cells assessed as increase in cell viability at 30 uM after 72 hrs by CellTiter-Glo assay; format: functional, cell-based
Structure (SMILES),%max (INS1 [1]),EC50 (INS1 [2]),Activity (INS1 [3]),Activity (INS1 [4])
OC[C@@H]1CCCN1c1nc(NCCc2ccccc2Cl)c2ccccc2n1,50.6%,1.44 µM,–,–
OC[C@@H]1CCCN1c1nc(NCCc2ccccc2)c2ccccc2n1,54.4%,0.48 µM,–,–
COc1ccc(CNc2nc(N3CCC[C@H]3CO)nc3ccccc23)cc1OC,44.9%,1.85 µM,–,–
COc1ccccc1CCNc1nc(N2CCC[C@H]2CO)nc2ccccc12,56.6%,3.56 µM,–,–
OC[C@@H]1CCCN1c1nc(NCCc2ccccc2F)c2ccccc2n1,52.5%,1.7 µM,–,–
COc1cccc(CCNc2nc(N3CCC[C@H]3CO)nc3ccccc23)c1,54.9%,1.51 µM,–,–
OC[C@@H]1CCCN1c1nc(NCCc2ccccc2Br)c2ccccc2n1,39%,1.88 µM,–,–
OC[C@@H]1CCCN1c1nc(NCCc2ccc(F)cc2)c2ccccc2n1,56.2%,2.13 µM,–,–
OC[C@@H]1CCCN1c1nc(NCCc2ccc(Cl)cc2)c2ccccc2n1,57.3%,0.51 µM,–,–
OC[C@@H]1CCCN1c1nc(NCCc2cccc(F)c2)c2ccccc2n1,51.3%,1.15 µM,–,–
COc1ccc(CNc2nc(N3CCCCC3CO)nc3ccccc23)cc1OC (configuration not stated),69.4%,3.64 µM,–,–
OC[C@@H]1CCCN1c1nc(NCCc2ccc(Br)cc2)c2ccccc2n1,44.1%,0.65 µM,–,–
OCC1CCCCN1c1nc(NCc2ccccc2)c2ccccc2n1 (configuration not stated),56.4%,0.23 µM,–,–
Cc1ccc(CCNc2nc(N3CCC[C@H]3CO)nc3ccccc23)cc1,34.2%,0.66 µM,–,–
OC[C@@H]1CCCN1c1nc(NCCc2cccc(Br)c2)c2ccccc2n1,53.2%,0.78 µM,–,–
COc1ccc(CNc2nc(N3CCC[C@H]3CO)nc3ccccc23)cc1,57.2%,4.05 µM,–,–
OCC1CCCCN1c1nc(NCc2ccc(Cl)cc2)c2ccccc2n1 (configuration not stated),54.7%,0.21 µM,–,–
OC[C@@H]1CCCN1c1nc(NCCc2cccc(Cl)c2)c2ccccc2n1,51.5%,1.05 µM,–,–

Structure (SMILES),%max (INS1 [1]),EC50 (INS1 [2]),Activity (INS1 [3]),Activity (INS1 [4])
COc1ccc(CNc2nc(N3CCCC[C@@H]3CO)nc3ccccc23)cc1,–,–,Active,–
COc1ccc(CNc2nc(N3CCCC[C@H]3CO)nc3ccccc23)cc1,–,–,Active,–
Nc1nnc(Sc2cc(-n3cccc3)c(Cl)cc2[N+](=O)[O-])[nH]1,–,–,–,Active
OCC1CCCCN1c1nc(NCCc2ccccc2Br)c2ccccc2n1 (racemic),44.2%,1.41 µM,–,–
OCC1CCCCN1c1nc(NCCc2ccc(F)cc2)c2ccccc2n1 (racemic),47.5%,0.31 µM,–,–
Cc1ccc(CCNc2nc(N3CCCCC3CO)nc3ccccc23)cc1 (racemic),33.6%,0.14 µM,–,–
OCC1CCCCN1c1nc(NCCc2ccc(Cl)cc2)c2ccccc2n1 (racemic),57.6%,0.17 µM,–,–
OCC1CCCCN1c1nc(NCCc2ccccc2F)c2ccccc2n1 (racemic),60.3%,1.46 µM,–,–
OCC1CCCCN1c1nc(NCCc2ccccc2)c2ccccc2n1 (racemic),55.7%,0.36 µM,–,–
COc1cccc(CCNc2nc(N3CCCCC3CO)nc3ccccc23)c1 (racemic),69.2%,2.59 µM,–,–
OCC1CCCCN1c1nc(NCCc2cccc(Br)c2)c2ccccc2n1 (racemic),51.7%,0.77 µM,–,–
OCC1CCCCN1c1nc(NCCc2cccc(Cl)c2)c2ccccc2n1 (racemic),46.2%,0.79 µM,–,–
OCC1CCCCN1c1nc(NCCc2cccc(F)c2)c2ccccc2n1 (racemic),57.3%,1.88 µM,–,–
OCC1CCCCN1c1nc(NCCc2ccc(Br)cc2)c2ccccc2n1 (racemic),52.8%,0.34 µM,–,–
COc1ccc(CCNc2nc(N3CCCCC3CO)nc3ccccc23)cc1 (racemic),58.6%,0.31 µM,–,–
OCC1CCCCN1c1nc(NCCc2ccccc2Cl)c2ccccc2n1 (racemic),51.4%,0.47 µM,–,–
COc1ccccc1CCNc1nc(N2CCCCC2CO)nc2ccccc12 (racemic),46.9%,1.6 µM,–,–
